Data reported in ChEMBL document CHEMBL3588846, “Aryl Pyrazoles as Potent Inhibitors of Arginine Methyltransferases: Identification of the First PRMT6 Tool Compound” (ACS Med Chem Lett, 2015).
pIC50: −log10 of the molar value. Activity calls are given as the source filed them. The rule behind the calls is not given here.

What was measured:
[1] = molecular target: T1, Protein arginine N-methyltransferase 6 (Homo sapiens, UniProt Q96LA8); assay: Inhibition of FLAG and hexa-histidine tagged full-length human PRMT6 expressed in HEK293F cells pre-incubated for 30 mins before addition of a [3H]SAM and peptide mix; format: cell-based
[2] = molecular target: Protein arginine N-methyltransferase 8 (Homo sapiens, UniProt Q9NR22); assay: Inhibition of N-terminal GST tagged full-length human PRMT8 expressed in Escherichia coli (BL21(DE3) pre-incubated for 30 mins before addition of a [3H]SAM and peptide mix
[3] = molecular target: T1, Protein arginine N-methyltransferase 6; assay: Inhibition of his-tagged PRMT6 (unknown origin) expressed in human A375 cells assessed as reduction in H3R2 methylation at 0.01 to 20 uM incubated for 48 hrs by Western blot method; format: cell-based, A-375
[4] = Clearance in Sprague-Dawley rat at 1 mg/kg, iv administered as single dose by LC-MS/MS method; format: ADME, organism-based; conditions: in vivo
[5] = AUC (0 to infinity) in Sprague-Dawley rat at 1 mg/kg, iv administered as single dose by LC-MS/MS method; format: ADME, organism-based; parameters: dose 1 mg/kg, route intravenous, time infinity; conditions: in vivo
[6] = Cmax in Sprague-Dawley rat at 5 mg/kg, sc by LC-MS/MS method; format: ADME, organism-based; parameters: dose 5 mg/kg, route subcutaneous; conditions: in vivo
A-375 = assay: Effect on PRMT6 expression in human A375 cells transfected with his-tagged PRMT6 at 0.01 to 20 uM incubated for 48 hrs by Western blot method; format: functional, cell-based
Procedure, shortened: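 A375 cells were transfected with a PRMT6 expression construct, with empty vector as the control, and PRMT6 was overexpressed for 48 h. Compound exposure also lasted 48 h. PRMT6 protein levels were then checked in the treated cells.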

[7] = Oral bioavailability in rat; format: ADME, organism-based; conditions: in vivo
[8] = molecular target: T2, Protein arginine N-methyltransferase 1 (Homo sapiens, UniProt Q99873); assay: Inhibition of PRMT1 in human A375 cells assessed as effect on monomethyl R*GG motif methylation at 0.01 to 20 uM incubated for 48 hrs by Western blot method; format: cell-based, A-375
[9] = Terminal half life in Sprague-Dawley rat at 5 mg/kg, sc by LC-MS/MS method; format: ADME, organism-based; conditions: in vivo, read-out: beta t1/2 (converted)
[10] = Volume of distribution at steady state in Sprague-Dawley rat at 1 mg/kg, iv administered as single dose by LC-MS/MS method; format: ADME, organism-based; conditions: in vivo, read-out: Vdss
[11] = AUC (0 to infinity) in Sprague-Dawley rat at 5 mg/kg, sc by LC-MS/MS method; format: ADME, organism-based; parameters: dose 5 mg/kg, route subcutaneous, time infinity; conditions: in vivo
[12] = AUC (0 to t) in Sprague-Dawley rat at 5 mg/kg, sc by LC-MS/MS method; format: ADME, organism-based; conditions: in vivo
[13] = Tmax in Sprague-Dawley rat at 5 mg/kg, sc by LC-MS/MS method; format: ADME, organism-based; conditions: in vivo
[14] = Terminal half life in Sprague-Dawley rat at 1 mg/kg, iv administered as single dose by LC-MS/MS method; format: ADME, organism-based; conditions: in vivo, read-out: beta t1/2 (converted)
[15] = Unbound fraction in Sprague-Dawley rat plasma at 1 uM at 37 degC by equilibrium dialysis and LC-MS/MS method; format: ADME, cell-free
[16] = Permeability of the compound at 10 uM at pH 7.4 by LC-MS/MS based PAMPA method; format: physicochemical; conditions: read-out: permeability
[17] = Bioavailability in Sprague-Dawley rat at 5 mg/kg, sc by LC-MS/MS method; format: ADME, organism-based; conditions: in vivo
[18] = AUC (0 to t) in Sprague-Dawley rat at 1 mg/kg, iv administered as single dose by LC-MS/MS method; format: ADME, organism-based; conditions: in vivo
[19] = Unbound fraction in human plasma at 1 uM at 37 degC by equilibrium dialysis and LC-MS/MS method; format: ADME, cell-free
Rattus norvegicus = assay: Time above biochemical PRMT6 IC50 in Sprague-Dawley rat at 5 mg/kg, sc by LC-MS/MS method
[20] = molecular target: T2, Protein arginine N-methyltransferase 1; assay: Inhibition of N-terminal GST tagged full-length human PRMT1 expressed in high five insect cells pre-incubated for 30 mins before addition of a [3H]SAM and peptide mix

T1 sequence (Q96LA8 whole entry): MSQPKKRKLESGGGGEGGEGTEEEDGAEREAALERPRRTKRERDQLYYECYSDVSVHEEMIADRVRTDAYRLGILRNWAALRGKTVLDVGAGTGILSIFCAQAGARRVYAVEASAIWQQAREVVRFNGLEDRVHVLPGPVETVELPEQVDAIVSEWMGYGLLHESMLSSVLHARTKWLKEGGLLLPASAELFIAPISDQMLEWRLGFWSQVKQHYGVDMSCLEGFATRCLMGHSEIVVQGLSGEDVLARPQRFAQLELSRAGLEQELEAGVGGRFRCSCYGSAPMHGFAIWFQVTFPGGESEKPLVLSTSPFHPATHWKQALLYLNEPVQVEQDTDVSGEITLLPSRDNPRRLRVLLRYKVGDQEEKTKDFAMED
Sequence of Protein arginine N-methyltransferase 8 (Q9NR22 whole entry): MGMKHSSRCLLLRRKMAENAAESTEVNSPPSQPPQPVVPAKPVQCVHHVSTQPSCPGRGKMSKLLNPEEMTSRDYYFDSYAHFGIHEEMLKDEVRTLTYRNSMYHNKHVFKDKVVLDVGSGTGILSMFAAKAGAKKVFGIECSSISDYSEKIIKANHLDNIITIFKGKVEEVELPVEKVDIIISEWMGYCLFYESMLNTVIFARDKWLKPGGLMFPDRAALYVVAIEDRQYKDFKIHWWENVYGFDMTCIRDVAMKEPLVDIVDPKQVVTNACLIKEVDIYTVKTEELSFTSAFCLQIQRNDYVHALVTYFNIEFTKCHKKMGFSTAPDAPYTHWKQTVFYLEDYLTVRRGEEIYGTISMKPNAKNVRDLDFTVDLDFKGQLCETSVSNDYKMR
T2 sequence (Q99873 whole entry): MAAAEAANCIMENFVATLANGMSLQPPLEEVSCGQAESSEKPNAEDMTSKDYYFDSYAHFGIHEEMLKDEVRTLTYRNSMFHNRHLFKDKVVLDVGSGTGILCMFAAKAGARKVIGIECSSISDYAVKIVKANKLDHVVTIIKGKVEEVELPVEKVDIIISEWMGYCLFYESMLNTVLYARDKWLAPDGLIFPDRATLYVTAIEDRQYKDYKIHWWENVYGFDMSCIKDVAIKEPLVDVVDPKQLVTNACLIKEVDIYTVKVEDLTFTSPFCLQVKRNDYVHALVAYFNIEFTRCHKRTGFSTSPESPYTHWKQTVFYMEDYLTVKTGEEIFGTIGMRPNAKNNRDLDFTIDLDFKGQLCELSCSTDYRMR

CNCCN(C)Cc1c[nH]nc1-c1cc(OCCc2ccccc2)cc(C(F)(F)F)c1
pIC50 [1]: 6.49
pIC50 [2]: 7.64

CCOc1ccc(-c2[nH]ncc2CN(C)CCNC)cc1
pIC50 [1]: 7.60

CNCCN(C)Cc1c[nH]nc1-c1cc(OC(CO)CC(C)C)cc(C(F)(F)F)c1 (stereo not drawn)
pIC50 [3]: < 4.70

CNCCN(C)Cc1cn[nH]c1-c1ccc(OC(C)C)c(Cl)c1
pIC50 [1]: 8.00

CNCCN(C)Cc1n[nH]cc1-c1ccc(Oc2ccccc2C(=O)NC)cc1
pIC50 [1]: 8.30
pIC50 [2]: 7.19

CNCCN(C)Cc1c[nH]nc1-c1ccc(O[C@H]2C[C@H](OCCC3CCOCC3)C2)cc1
clearance [4]: 19.7 mL/min/kg
AUC(0-inf) [5]: 846 ng·h/mL
Cmax [6]: 844 ng/mL
Activity (A-375): inactive
bioavailability [7]: < 5%
pIC50 [8]: 5.15
half-life [9]: 551 min
Vd [10]: 11.1 L/kg
AUC(0-inf) [11]: 2780 ng·h/mL
AUC(0-t) [12]: 2460 ng·h/mL
Tmax [13]: 26.6 min
half-life [14]: 512 min
fraction unbound at 1 µM [15]: 0.51
Papp at 10 µM [16]: 0.1 ×10⁻⁶ cm/s
bioavailability [17]: 65.6%
AUC(0-t) [18]: 745 ng·h/mL
fraction unbound at 1 µM [19]: 0.52
Time (Rattus norvegicus): > 12 h
pIC50 [3]: 6.20

CNCCN(C)Cc1c[nH]nc1-c1ccc(Oc2cccc(C(=O)N(C)C)c2)cc1
pIC50 [1]: 8.52
pIC50 [2]: 6.75

CNCCN(C)Cc1c[nH]nc1-c1ccc(OC(C)C)cc1
pIC50 [1]: 7.96

CC(C)Oc1c(Cl)cc(-c2c[nH]nc2CN(C)CCN)cc1C(F)(F)F
pIC50 [1]: 6.49
pIC50 [2]: 7.15

CNCCN(C)Cc1c[nH]nc1-c1cc(OCCC2CCCCC2)cc(C(F)(F)F)c1
pIC50 [1]: 6.34
pIC50 [2]: 7.68

CN(CCN)Cc1c[nH]nc1-c1ccc(OCCCN2CCOCC2)cc1
pIC50 [1]: 7.89

CC(C)Oc1ccc(-c2[nH]ncc2CN(C)CCN)cc1Cl
pIC50 [1]: 8.10

CNCCN(C)Cc1n[nH]cc1-c1ccc(Oc2cccc(C(=O)N(C)C)c2)cc1
pIC50 [1]: 8.70
pIC50 [2]: 6.46

CNCCN(C)Cc1cn[nH]c1-c1ccc(OC(CO)C(C)C)cc1 (stereo not drawn)
pIC50 [20]: 7.57
